In ChEMBL document CHEMBL1921669, “In vivo PET imaging of histone deacetylases by 18F-suberoylanilide hydroxamic acid (18F-SAHA)” (J Med Chem, 2011):

Key:
Brain = experiment: Biodistribution in C57BL/6 mouse brain at 241 +/- 18 uCi, iv; format: ADME, organism-based; settings: in vivo
How it was run: (§1)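 Six C57BL/6 mice got the 18F tracer by tail-vein iv injection. Groups were sacrificed at 1 h (n = 3) and 3 h (n = 3) after dosing. Tissues were excised and weighed, and 18F activity was counted by gamma counter. Values are expressed as % injected dose per gram of tissue.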

Heart = experiment: Biodistribution in C57BL/6 mouse heart at 241 +/- 18 uCi, iv; format: ADME, organism-based; settings: in vivo; how it was run: as §1
Nucleic Acid [1] = experiment: Ratio of drug uptake in tumor to muscle in human A2780 cells xenografted Nu/Nu mouse at 2 mg in 100 uL of 60% PEG400 40% water, ip after 3 hrs by PET-CT analysis; format: ADME, organism-based; settings: in vivo
How it was run: (§2)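 Nu/Nu mice (n = 5) bearing subcutaneous flank A2780 human ovarian cancer xenografts (10⁶ cells in Matrigel per flank), imaged 10 days after implantation. ¹⁸F-labelled tracer PET-CT under isoflurane anaesthesia (1.5%, O₂ 2 L/min), each acquisition ~80 min. […] Read-out: tumor/muscle uptake ratio.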

[2] = Initial half life in iv dosed mouse plasma; format: ADME, organism-based; settings: read-out: alphat1/2
Blood = experiment: Biodistribution in C57BL/6 mouse blood at 241 +/- 18 uCi, iv; format: ADME, organism-based; settings: in vivo; how it was run: as §1
Mus musculus [3] = experiment: Biodistribution in C57BL/6 mouse whole blood at 243 +/- 25 uCi, iv using 10% DMSO, 90% water formulation; format: ADME, organism-based; settings: in vivo
How it was run: (§3)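 The 18F tracer was given to C57BL/6 mice by tail-vein iv bolus, n = 3 per vehicle. Vehicles were 60% PEG400 in water, 10% DMSO in water, or 20% DMAC:Solutol (1:1) in saline. Serial retro-orbital blood was drawn into tared capillary tubes, weighed and gamma-counted to give the blood time-activity curve.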

Liver = experiment: Biodistribution in C57BL/6 mouse liver at 241 +/- 18 uCi, iv; format: ADME, organism-based; settings: in vivo; how it was run: as §1
Mus musculus [4] = experiment: Biodistribution in human A2780 cells xenografted Nu/Nu mouse tumor at 2 mg in 100 uL of 60% PEG400 40% water, ip by PET-CT analysis; format: ADME, organism-based, Neoplasm; settings: in vivo, TDE = time-dependent effect
How it was run: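 Nu/Nu mice (n = 5) carried subcutaneous A2780 human ovarian cancer implants (10⁶ cells in Matrigel per flank) and were imaged 10 days later under isoflurane 1.5%. The 18F tracer was scanned by PET-CT (about 80 min acquisition) before and after competition. […] Read-out was the tumor/muscle ratio.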

Mus musculus [5] = experiment: Biodistribution in C57BL/6 mouse thymus at 241 +/- 18 uCi, iv; format: ADME, organism-based; settings: in vivo; how it was run: as §1
Mus musculus [6] = experiment: Biodistribution in C57BL/6 mouse whole blood at 243 +/- 25 uCi, iv using 60% PEG400, 40% water formulation; format: ADME, organism-based; settings: in vivo; how it was run: as §3
Nucleic Acid [7] = experiment: Ratio of drug uptake in tumor to muscle in human A2780 cells xenografted Nu/Nu mouse at 2 mg in 100 uL of 60% PEG400 40% water, ip administered as 2 dose every 24 hrs interval measured after 3 hrs of post last dose by PET-CT analysis; format: ADME, organism-based; settings: in vivo; how it was run: as §2
Mus musculus [8] = experiment: Biodistribution in C57BL/6 mouse whole blood at 243 +/- 25 uCi, iv using […] dimethylacetamide, 10% Solutol HS15, 80% PBS formulation; format: ADME, organism-based; settings: in vivo; how it was run: as §3
Kidney = experiment: Biodistribution in C57BL/6 mouse kidney at 241 +/- 18 uCi, iv; format: ADME, organism-based; settings: in vivo; how it was run: as §1
Histone deacetylase 3 = Histone deacetylase 3 (Homo sapiens, UniProt O15379); experiment: Inhibition of human recombinant full-length HDAC3 using fluorophore conjugated substrate by fluorescence assay
Histone deacetylase 2 = Histone deacetylase 2 (Homo sapiens, UniProt Q92769); experiment: Inhibition of human recombinant full-length HDAC2 using fluorophore conjugated substrate by fluorescence assay
[9] = target: T1, Protein deacetylase HDAC6 (Homo sapiens, UniProt Q9UBN7); experiment: Inhibition of human recombinant full-length HDAC6 using fluorophore conjugated substrate by fluorescence assay
T1 sequence (Q9UBN7 whole entry): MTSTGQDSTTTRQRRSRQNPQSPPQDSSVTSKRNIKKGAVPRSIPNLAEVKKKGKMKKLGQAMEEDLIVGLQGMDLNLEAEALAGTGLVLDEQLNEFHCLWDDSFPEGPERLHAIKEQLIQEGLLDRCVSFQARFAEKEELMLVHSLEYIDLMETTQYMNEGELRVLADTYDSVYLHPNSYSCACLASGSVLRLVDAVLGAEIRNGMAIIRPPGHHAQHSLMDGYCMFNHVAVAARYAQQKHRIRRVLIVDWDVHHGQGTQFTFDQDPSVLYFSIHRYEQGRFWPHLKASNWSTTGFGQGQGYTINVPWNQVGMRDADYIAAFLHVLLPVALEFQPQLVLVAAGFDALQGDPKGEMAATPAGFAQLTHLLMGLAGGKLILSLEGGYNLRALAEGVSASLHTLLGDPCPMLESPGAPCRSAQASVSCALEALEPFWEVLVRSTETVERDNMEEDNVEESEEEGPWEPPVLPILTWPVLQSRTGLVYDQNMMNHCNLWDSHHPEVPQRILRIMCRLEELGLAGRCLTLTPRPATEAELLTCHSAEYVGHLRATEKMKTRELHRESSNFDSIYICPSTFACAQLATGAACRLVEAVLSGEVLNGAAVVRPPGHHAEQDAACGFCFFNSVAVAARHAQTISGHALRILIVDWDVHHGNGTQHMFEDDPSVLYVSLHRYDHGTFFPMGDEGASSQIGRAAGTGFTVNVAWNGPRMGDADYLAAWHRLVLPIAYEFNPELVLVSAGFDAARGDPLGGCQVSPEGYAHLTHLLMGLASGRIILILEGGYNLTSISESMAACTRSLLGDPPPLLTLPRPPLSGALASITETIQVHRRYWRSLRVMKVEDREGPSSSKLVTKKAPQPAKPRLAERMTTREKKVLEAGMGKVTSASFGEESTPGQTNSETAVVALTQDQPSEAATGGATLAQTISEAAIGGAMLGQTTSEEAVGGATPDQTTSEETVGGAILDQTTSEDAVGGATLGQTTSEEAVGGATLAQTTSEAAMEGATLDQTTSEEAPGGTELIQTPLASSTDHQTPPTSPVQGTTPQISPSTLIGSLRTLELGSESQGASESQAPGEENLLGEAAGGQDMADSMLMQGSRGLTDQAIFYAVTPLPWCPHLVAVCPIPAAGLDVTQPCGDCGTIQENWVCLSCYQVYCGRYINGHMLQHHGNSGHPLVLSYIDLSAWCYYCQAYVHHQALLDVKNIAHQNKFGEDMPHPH

Histone deacetylase 1 = Histone deacetylase 1 (Homo sapiens, UniProt Q13547); experiment: Inhibition of human recombinant full-length HDAC1 using fluorophore conjugated substrate by fluorescence assay
Sequence of Histone deacetylase 1 (Q13547 whole entry): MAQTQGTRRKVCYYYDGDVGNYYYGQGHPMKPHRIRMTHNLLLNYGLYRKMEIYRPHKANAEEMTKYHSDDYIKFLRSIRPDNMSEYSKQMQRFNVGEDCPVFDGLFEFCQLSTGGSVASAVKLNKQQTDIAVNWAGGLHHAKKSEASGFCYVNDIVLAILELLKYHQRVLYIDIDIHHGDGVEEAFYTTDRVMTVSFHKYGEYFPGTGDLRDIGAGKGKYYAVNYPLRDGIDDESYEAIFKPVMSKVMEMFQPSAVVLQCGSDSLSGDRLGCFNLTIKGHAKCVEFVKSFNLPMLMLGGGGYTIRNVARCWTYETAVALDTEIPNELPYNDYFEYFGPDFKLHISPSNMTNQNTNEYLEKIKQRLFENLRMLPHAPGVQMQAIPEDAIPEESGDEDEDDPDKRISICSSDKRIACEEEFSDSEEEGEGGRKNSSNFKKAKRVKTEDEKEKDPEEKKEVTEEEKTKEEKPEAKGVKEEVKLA

Sequence of Histone deacetylase 3 (O15379 whole entry): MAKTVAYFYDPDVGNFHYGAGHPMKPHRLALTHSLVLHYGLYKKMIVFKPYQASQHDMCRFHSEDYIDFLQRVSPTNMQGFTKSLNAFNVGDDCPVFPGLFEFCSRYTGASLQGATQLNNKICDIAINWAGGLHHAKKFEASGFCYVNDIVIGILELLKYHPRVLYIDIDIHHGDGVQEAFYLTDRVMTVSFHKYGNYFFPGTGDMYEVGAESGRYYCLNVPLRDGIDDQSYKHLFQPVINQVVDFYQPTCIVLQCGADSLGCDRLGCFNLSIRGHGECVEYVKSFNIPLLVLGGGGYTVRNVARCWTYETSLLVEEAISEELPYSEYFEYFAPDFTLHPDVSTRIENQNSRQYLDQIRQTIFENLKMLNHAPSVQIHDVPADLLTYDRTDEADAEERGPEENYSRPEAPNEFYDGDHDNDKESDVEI
Sequence of Histone deacetylase 2 (Q92769 whole entry): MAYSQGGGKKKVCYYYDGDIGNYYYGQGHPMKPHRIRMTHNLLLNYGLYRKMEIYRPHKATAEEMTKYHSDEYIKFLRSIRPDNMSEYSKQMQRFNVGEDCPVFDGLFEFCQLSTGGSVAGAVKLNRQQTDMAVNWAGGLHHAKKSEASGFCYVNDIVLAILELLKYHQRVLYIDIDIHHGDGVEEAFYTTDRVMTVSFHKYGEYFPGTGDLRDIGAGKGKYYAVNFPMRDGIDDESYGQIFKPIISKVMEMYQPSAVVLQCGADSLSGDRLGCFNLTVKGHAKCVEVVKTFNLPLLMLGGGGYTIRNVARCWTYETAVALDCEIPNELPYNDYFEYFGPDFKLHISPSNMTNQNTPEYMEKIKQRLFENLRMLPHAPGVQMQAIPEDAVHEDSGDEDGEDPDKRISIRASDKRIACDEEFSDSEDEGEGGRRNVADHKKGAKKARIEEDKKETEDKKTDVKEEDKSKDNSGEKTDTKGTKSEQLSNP

Compound | Drug uptake (Brain) | Drug uptake (Heart) | Ratio (Nucleic Acid [1]) | half-life [2] [min] | Drug uptake (Blood) | Drug uptake (Mus musculus [3]) [% ID/g] | Drug uptake (Liver) | Drug uptake (Mus musculus [4]) | Drug uptake (Mus musculus [5]) | Drug uptake (Mus musculus [6]) [% ID/g] | Ratio (Nucleic Acid [7]) | Drug uptake (Mus musculus [8]) [% ID/g] | Drug uptake (Kidney) | IC50 (Histone deacetylase 3) [nM] | IC50 (Histone deacetylase 2) [nM] | IC50 [9] [nM] | IC50 (Histone deacetylase 1) [nM]
O=C(CCCCCCC(=O)Nc1ccc([18F])cc1)NO | Active | Active | 1.7 | < 1 | Active | 3 | Active | tde | Active | < 1 | 1.3 | 6 | Active |  |  |  | 
O=C(CCCCCCC(=O)Nc1ccc([19F])cc1)NO |  |  |  |  |  |  |  |  |  |  |  |  |  | 23.9 | 12.7 | 50.2 | 9
